Measured values from article PMC6500982 (Cancer Science, 2019).

Experiment: Safety and tolerability
Type: in vivo, human
Procedure, shortened: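 Patients (enrolled January 2015–February 2016) received oral test compound in four cohorts: 160, 320 or 480 mg QD, or 300 mg BID. Dosing continued until progression, unacceptable AEs or consent withdrawal. AEs were graded by CTCAE v4.0, alongside laboratory tests, vital signs and ECGs. The safety population was all patients receiving ≥1 dose.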

[1] = Japanese patients with B‐cell NHL and CLL

CC#CC(=O)N1CC[C@@H](n2c(=O)n(-c3ccc(Oc4ccccc4)cc3)c3c(N)ncnc32)C1 [tirabrutinib]
Myalgia, Any grade (320 mg QD N = 3): 0 n (%) | Myalgia, Grade ≥3 (320 mg QD N = 3): 0 n (%) | Nasopharyngitis, Any grade (320 mg QD N = 3): 0 n (%) | Nasopharyngitis, Grade ≥3 (320 mg QD N = 3): 0 n (%) | Nausea, Any grade (320 mg QD N = 3): 0 n (%) | Nausea, Grade ≥3 (320 mg QD N = 3): 0 n (%) | Neutropenia, Any grade (320 mg QD N = 3): 2 (66.7) n (%) | Neutropenia, Grade ≥3 (320 mg QD N = 3): 2 (66.7) n (%) | Pharyngitis, Any grade (320 mg QD N = 3): 0 n (%) | Pharyngitis, Grade ≥3 (320 mg QD N = 3): 0 n (%) | Pyrexia, Any grade (320 mg QD N = 3): 0 n (%) | Pyrexia, Grade ≥3 (320 mg QD N = 3): 0 n (%) | Rash, Any grade (320 mg QD N = 3): 2 (66.7) n (%) | Rash, Grade ≥3 (320 mg QD N = 3): 0 n (%) | Thrombocytopenia, Any grade (320 mg QD N = 3): 1 (33.3) n (%) | Thrombocytopenia, Grade ≥3 (320 mg QD N = 3): 0 n (%) | Upper respiratory tract inflammation, Any grade (320 mg QD N = 3): 1 (33.3) n (%) | Upper respiratory tract inflammation, Grade ≥3 (320 mg QD N = 3): 0 n (%) | Vomiting, Any grade (320 mg QD N = 3): 1 (33.3) n (%) | Vomiting, Grade ≥3 (320 mg QD N = 3): 0 n (%) | All AEs, Any grade (480 mg QD N = 4): 4 (100.0) n (%) | All AEs, Grade ≥3 (480 mg QD N = 4): 2 (50.0) n (%) | Anemia, Any grade (480 mg QD N = 4): 2 (50.0) n (%) | Anemia, Grade ≥3 (480 mg QD N = 4): 1 (25.0) n (%) | Arthralgia, Any grade (480 mg QD N = 4): 0 n (%) | Arthralgia, Grade ≥3 (480 mg QD N = 4): 0 n (%) | Aspartate aminotransferase increased, Any grade (480 mg QD N = 4): 1 (25.0) n (%) | Aspartate aminotransferase increased, Grade ≥3 (480 mg QD N = 4): 0 n (%) | Constipation, Any grade (480 mg QD N = 4): 1 (25.0) n (%) | Constipation, Grade ≥3 (480 mg QD N = 4): 0 n (%) | Cystitis, Any grade (480 mg QD N = 4): 0 n (%) | Cystitis, Grade ≥3 (480 mg QD N = 4): 0 n (%) | Diarrhea, Any grade (480 mg QD N = 4): 0 n (%) | Diarrhea, Grade ≥3 (480 mg QD N = 4): 0 n (%) | Dysgeusia, Any grade (480 mg QD N = 4): 1 (25.0) n (%) | Dysgeusia, Grade ≥3 (480 mg QD N = 4): 0 n (%) | Gamma‐glutamyltransferase increased, Any grade (480 mg QD N = 4): 0 n (%) | Gamma‐glutamyltransferase increased, Grade ≥3 (480 mg QD N = 4): 0 n (%) | Headache, Any grade (480 mg QD N = 4): 0 n (%) | Headache, Grade ≥3 (480 mg QD N = 4): 0 n (%) | Hypokalemia, Any grade (480 mg QD N = 4): 2 (50.0) n (%) | Hypokalemia, Grade ≥3 (480 mg QD N = 4): 0 n (%) | Hypophosphatemia, Any grade (480 mg QD N = 4): 2 (50.0) n (%) | Hypophosphatemia, Grade ≥3 (480 mg QD N = 4): 1 (25.0) n (%) | Insomnia, Any grade (480 mg QD N = 4): 0 n (%) | Insomnia, Grade ≥3 (480 mg QD N = 4): 0 n (%) | Leukopenia, Any grade (480 mg QD N = 4): 0 n (%) | Leukopenia, Grade ≥3 (480 mg QD N = 4): 0 n (%) | Lymphopenia, Any grade (480 mg QD N = 4): 1 (25.0) n (%) | Lymphopenia, Grade ≥3 (480 mg QD N = 4): 0 n (%) | Malaise, Any grade (480 mg QD N = 4): 1 (25.0) n (%) | Malaise, Grade ≥3 (480 mg QD N = 4): 0 n (%) | Myalgia, Any grade (480 mg QD N = 4): 0 n (%) | Myalgia, Grade ≥3 (480 mg QD N = 4): 0 n (%) | Nasopharyngitis, Any grade (480 mg QD N = 4): 0 n (%) | Nasopharyngitis, Grade ≥3 (480 mg QD N = 4): 0 n (%) | Nausea, Any grade (480 mg QD N = 4): 1 (25.0) n (%) | Nausea, Grade ≥3 (480 mg QD N = 4): 0 n (%) | Neutropenia, Any grade (480 mg QD N = 4): 1 (25.0) n (%) | Neutropenia, Grade ≥3 (480 mg QD N = 4): 1 (25.0) n (%) | Pharyngitis, Any grade (480 mg QD N = 4): 0 n (%) | Pharyngitis, Grade ≥3 (480 mg QD N = 4): 0 n (%) | Pyrexia, Any grade (480 mg QD N = 4): 0 n (%) | Pyrexia, Grade ≥3 (480 mg QD N = 4): 0 n (%) | Rash, Any grade (480 mg QD N = 4): 2 (50.0) n (%) | Rash, Grade ≥3 (480 mg QD N = 4): 0 n (%) | Thrombocytopenia, Any grade (480 mg QD N = 4): 1 (25.0) n (%) | Thrombocytopenia, Grade ≥3 (480 mg QD N = 4): 0 n (%) | Upper respiratory tract inflammation, Any grade (480 mg QD N = 4): 0 n (%) | Upper respiratory tract inflammation, Grade ≥3 (480 mg QD N = 4): 0 n (%) | Vomiting, Any grade (480 mg QD N = 4): 2 (50.0) n (%) | Vomiting, Grade ≥3 (480 mg QD N = 4): 0 n (%) | Patients with DLT (grade 3 pneumonitis) (Cohort 4 (300 mg BID), WM patient): 1 patient | Tolerability [1]: well tolerated | Tolerability confirmed up to (dose) [1]: up to 300 mg BID | Tolerability (Japanese patients with B‐cell NHL and CLL, listed as Tirabrutinib): generally well tolerated | Serious AEs reported as study drug‐related (Mallory‐Weiss syndrome, de novo reactivation of HBV, acute myeloid leukemia, pneumonitis (1 patient each)): 4 | All AEs, Any grade (Total (all cohorts) N = 17): 17 (100.0) n (%) | All AEs, Grade ≥3 (Total (all cohorts) N = 17): 8 (47.1) n (%) | Anemia, Any grade (Total (all cohorts) N = 17): 3 (17.6) n (%) | Anemia, Grade ≥3 (Total (all cohorts) N = 17): 2 (11.8) n (%) | Arthralgia, Any grade (Total (all cohorts) N = 17): 3 (17.6) n (%) | Arthralgia, Grade ≥3 (Total (all cohorts) N = 17): 0 n (%) | Aspartate aminotransferase increased, Any grade (Total (all cohorts) N = 17): 2 (11.8) n (%) | Aspartate aminotransferase increased, Grade ≥3 (Total (all cohorts) N = 17): 0 n (%) | Constipation, Any grade (Total (all cohorts) N = 17): 3 (17.6) n (%) | Constipation, Grade ≥3 (Total (all cohorts) N = 17): 0 n (%) | Cystitis, Any grade (Total (all cohorts) N = 17): 2 (11.8) n (%) | Cystitis, Grade ≥3 (Total (all cohorts) N = 17): 0 n (%) | Diarrhea, Any grade (Total (all cohorts) N = 17): 3 (17.6) n (%) | Diarrhea, Grade ≥3 (Total (all cohorts) N = 17): 0 n (%) | Dysgeusia, Any grade (Total (all cohorts) N = 17): 2 (11.8) n (%) | Dysgeusia, Grade ≥3 (Total (all cohorts) N = 17): 0 n (%) | Gamma‐glutamyltransferase increased, Any grade (Total (all cohorts) N = 17): 2 (11.8) n (%) | Gamma‐glutamyltransferase increased, Grade ≥3 (Total (all cohorts) N = 17): 0 n (%) | Headache, Any grade (Total (all cohorts) N = 17): 2 (11.8) n (%) | Headache, Grade ≥3 (Total (all cohorts) N = 17): 0 n (%) | Hypokalemia, Any grade (Total (all cohorts) N = 17): 2 (11.8) n (%) | Hypokalemia, Grade ≥3 (Total (all cohorts) N = 17): 0 n (%) | Hypophosphatemia, Any grade (Total (all cohorts) N = 17): 2 (11.8) n (%) | Hypophosphatemia, Grade ≥3 (Total (all cohorts) N = 17): 1 (5.9) n (%) | Insomnia, Any grade (Total (all cohorts) N = 17): 3 (17.6) n (%) | Insomnia, Grade ≥3 (Total (all cohorts) N = 17): 0 n (%) | Leukopenia, Any grade (Total (all cohorts) N = 17): 2 (11.8) n (%) | Leukopenia, Grade ≥3 (Total (all cohorts) N = 17): 2 (11.8) n (%) | Lymphopenia, Any grade (Total (all cohorts) N = 17): 2 (11.8) n (%) | Lymphopenia, Grade ≥3 (Total (all cohorts) N = 17): 1 (5.9) n (%) | Malaise, Any grade (Total (all cohorts) N = 17): 3 (17.6) n (%) | Malaise, Grade ≥3 (Total (all cohorts) N = 17): 0 n (%) | Myalgia, Any grade (Total (all cohorts) N = 17): 2 (11.8) n (%) | Myalgia, Grade ≥3 (Total (all cohorts) N = 17): 0 n (%) | Nasopharyngitis, Any grade (Total (all cohorts) N = 17): 2 (11.8) n (%) | Nasopharyngitis, Grade ≥3 (Total (all cohorts) N = 17): 0 n (%) | Nausea, Any grade (Total (all cohorts) N = 17): 3 (17.6) n (%) | Nausea, Grade ≥3 (Total (all cohorts) N = 17): 0 n (%) | Neutropenia, Any grade (Total (all cohorts) N = 17): 4 (23.5) n (%) | Neutropenia, Grade ≥3 (Total (all cohorts) N = 17): 4 (23.5) n (%) | Pharyngitis, Any grade (Total (all cohorts) N = 17): 2 (11.8) n (%) | Pharyngitis, Grade ≥3 (Total (all cohorts) N = 17): 0 n (%) | Pyrexia, Any grade (Total (all cohorts) N = 17): 2 (11.8) n (%) | Pyrexia, Grade ≥3 (Total (all cohorts) N = 17): 0 n (%) | Rash, Any grade (Total (all cohorts) N = 17): 6 (35.3) n (%) | Rash, Grade ≥3 (Total (all cohorts) N = 17): 0 n (%) | Thrombocytopenia, Any grade (Total (all cohorts) N = 17): 2 (11.8) n (%) | Thrombocytopenia, Grade ≥3 (Total (all cohorts) N = 17): 0 n (%) | Upper respiratory tract inflammation, Any grade (Total (all cohorts) N = 17): 2 (11.8) n (%) | Upper respiratory tract inflammation, Grade ≥3 (Total (all cohorts) N = 17): 0 n (%) | Vomiting, Any grade (Total (all cohorts) N = 17): 5 (29.4) n (%) | Vomiting, Grade ≥3 (Total (all cohorts) N = 17): 0 n (%) | Tirabrutinib‐induced lymphocytosis (all patients): no tirabrutinib‐induced lymphocytosis observed | Anemia, grade ≥3 (grade 3 or 4) (all patients N = 17): 11.8% | Leukopenia, grade ≥3 (grade 3 or 4) (all patients N = 17): 11.8% | Neutropenia, grade ≥3 (grade 3 or 4) (all patients N = 17): 23.5% | Patients who developed grade ≥3 AEs (all patients N = 17): 47.1% | Patients with serious AEs (all patients N = 17): 7 patients | Maximum tolerated dose (MTD) (cohorts 160, 320, 480 mg QD and 300 mg BID): not reached
